Data on 43 compounds can be found in PubChem BioAssay AID488811 (Sanford-Burnham Center for Chemical Genomics, 2010).

The target in the experiment is Apelin receptor (Homo sapiens) (UniProt P35414). Put plainly: apelin receptor activator analogs – cell-based, luminescence, SAR follow-up (AID 488811). Particulars: CHO-K1 AGTRL-1 PathHunter beta-arrestin. Summed up: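 Material: CHO-K1 APJ β-arrestin enzyme-fragment complementation cells. Times: overnight seeding, 90 min compound exposure at 25 °C. Measured by: β-gal complementation luminescence, 60 min reagent incubation.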
Sequence of Apelin receptor (Homo sapiens) (P35414 whole entry, looked up, the tested form may be a part): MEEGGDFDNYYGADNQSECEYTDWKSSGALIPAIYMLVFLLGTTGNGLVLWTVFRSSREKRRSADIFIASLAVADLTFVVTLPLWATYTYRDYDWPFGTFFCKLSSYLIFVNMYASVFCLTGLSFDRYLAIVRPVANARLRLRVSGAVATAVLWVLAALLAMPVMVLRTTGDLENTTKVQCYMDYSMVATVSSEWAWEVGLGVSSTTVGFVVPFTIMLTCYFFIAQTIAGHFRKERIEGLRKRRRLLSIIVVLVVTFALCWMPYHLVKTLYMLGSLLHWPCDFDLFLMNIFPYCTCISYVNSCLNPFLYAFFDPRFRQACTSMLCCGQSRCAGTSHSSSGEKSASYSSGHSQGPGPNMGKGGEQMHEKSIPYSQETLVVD

Active and inactive are the calls of the source.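 Rule for the calls: active = mean EC50 below 10 µM; inactive = the rest.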

Take `CCN1C(c2ccccc2)=C(c2ccccc2)S/C1=C/C=C1\SC(=S)N(C)C1=O`: the 50% effective concentration (EC50) – broadly, the concentration giving half of the maximal effect – was 3.44 µM.
Under `CCSc1nc(O)c(CC)c(=O)n1C1CCCCC1` stands > 79 µM (inactive); under `CC1=CC(=O)C(C(C)C)=C/C1=N/OS(=O)(=O)c1ccccc1`, 5.98 µM; under `Cc1cc(C)n2nc3nc(N4CCOCC4)nc(-c4ccccc4)c3c2n1`, > 79 µM (inactive).
Under `CCc1c(O)nc(SC(C)CC)n(C(C)CC)c1=O` (stereo not drawn) stands “inactive”; under `CC1=CC(=NOS(=O)(=O)c2ccc(Cl)cc2)C=C(C)C1=O`, 2.9 µM; under `CC1=CC(=O)C(C(C)C)=CC1=NOS(=O)(=O)c1ccccc1`, 5.74 µM.
For the compound `O=S(=O)(Nc1nc(-c2ccccc2)cs1)c1ccc(Br)cc1`, the EC50 is > 79 µM (inactive).
The figure for `CCc1c(O)nc(SC)n(C2CCCCC2)c1=O` is > 79 µM (inactive); for `CN(C)CCSc1nc(O)c(-c2ccccc2)c(=O)n1-c1ccccc1` it is > 79 µM (inactive); for `CCCSc1nc(O)c(CC)c(=O)n1C(C)CC` (stereo not drawn) it is “inactive”.
For `CSc1nc(=O)cc(N)n1-c1ccc(C)cc1`, the EC50 is > 79 µM (inactive).
In the case of `CCc1c(O)nc(SCc2ccccc2)n(C(C)CC)c1=O` (stereo not drawn), the EC50 was > 79 µM (inactive).
The figure for `CCN1/C(=C/C(=O)c2sc(=S)n(CC)c2O)Sc2ccccc21` is > 79 µM (inactive); for `CC1=CC(=O)C=C/C1=N\OS(=O)(=O)c1ccc(C)cc1` it is > 79 µM (inactive).
Under `CC1=C/C(=N/OS(=O)(=O)c2ccc(C)cc2)C=CC1=O` stands > 79 µM (inactive); under `CC1=CC(=NOS(=O)(=O)c2ccccc2)C(C(C)C)=CC1=O`, 7.43 µM.
The figure for `Cc1ccc(S(=O)(=O)Nc2nc(-c3ccccc3)cs2)cc1` is > 79 µM (inactive).
As to `CC1=CC(=O)C=C(C)C1=NOS(=O)(=O)c1ccccc1`, the EC50 was > 79 µM (inactive).
The figure for `C=CCn1c(SCc2ccccc2)nc(O)c(CC)c1=O` is > 79 µM (inactive); for `O=S(=O)(Nc1nc(-c2ccccc2)cs1)c1ccc(Cl)cc1` it is > 79 µM (inactive); for `CCCCSc1nc(O)c(CC)c(=O)n1C1CCCCC1` it is > 79 µM (inactive).
Under `CC1=C(C)C(=NOS(=O)(=O)c2ccc(C)cc2)C=CC1=O` stands > 79 µM (inactive).
Regarding `CCc1c(O)n(C2CCCCC2)c(=S)[nH]c1=O`, the EC50 was > 79 µM (inactive).
The figure for `CC1=CC(=NOS(=O)(=O)c2ccccc2)C=CC1=O` is > 79 µM (inactive); for `Cc1ccc(S(=O)(=O)ON=C2C=CC(=O)C=C2)cc1` it is > 79 µM (inactive); for `CC1=C/C(=N\OS(=O)(=O)c2ccc(Cl)cc2)C=CC1=O` it is > 79 µM (inactive).
The figure for `CCCCSc1nnc(NC(=O)CSc2nc3ncccc3[nH]2)s1` is > 79 µM (inactive); for `C=CCSc1nc(O)c(CC)c(=O)n1C1CCCCC1` it is > 79 µM (inactive).
The figure for `CC1=CC(=NOS(=O)(=O)c2ccccc2)C=C(C)C1=O` is 2.5 µM; for `CC1=C/C(=N\OS(=O)(=O)c2ccc(C)cc2)C(C)=CC1=O` it is 5.4 µM.
Regarding `CCc1c(O)nc(SC)n(C(C)CC)c1=O` (stereo not drawn), the EC50 is > 79 µM (inactive).
The figure for `COc1ccc(S(=O)(=O)ON=C2C=C(C)C(=O)C(C)=C2)cc1` is 2.56 µM; for `CCSc1nc(O)c(CC)c(=O)n1C(C)CC` (stereo not drawn) it is “inactive”; for `CC1=C/C(=N/OS(=O)(=O)c2ccccc2)C(C)=CC1=O` it is 6.82 µM.
The figure for `CCc1c(O)nc(SCc2ccccc2)n(C2CCCCC2)c1=O` is > 79 µM (inactive); for `CC1=C/C(=N/OS(=O)(=O)c2ccc(C)cc2)C(C(C)C)=CC1=O` it is 9.9 µM; for `C=CCSc1nc(O)c(CC)c(=O)n1-c1ccc(C)cc1` it is > 79 µM (inactive).
The figure for `COc1ccc(S(=O)(=O)O/N=C2\C=C(C(C)C)C(=O)C=C2C)cc1` is 4.93 µM.
With `COc1ccccc1-n1c(SCC(=O)c2ccccc2)nc(O)cc1=O`, the EC50 entry is “inactive”.
Under `CC1=CC(=NOS(=O)(=O)c2ccc(C)cc2)C=C(C)C1=O` stands 2.52 µM.
Under `C=CCSc1nc(O)c(CC)c(=O)n1C(C)CC` (stereo not drawn) stands “inactive”.
As for `CCN1/C(=C\C=C2/SC(=S)N(C)C2=O)Sc2ccccc21`, the EC50 is > 79 µM (inactive).
